ChEMBL document CHEMBL1221219, “Selective blockade of 2-arachidonoylglycerol hydrolysis produces cannabinoid behavioral effects” (Nat Chem Biol, 2009)
The source made the active and inactive calls.

Experiments:
[1] = target: T1, Cytosolic phospholipase A2 (Homo sapiens) (UniProt P47712); assay: Inhibition of recombinant cPLA2 4a expressed in HEK293 cells at 20 uM by radiolabeled TLC assay; assay type: cell-based
T1 sequence (whole entry): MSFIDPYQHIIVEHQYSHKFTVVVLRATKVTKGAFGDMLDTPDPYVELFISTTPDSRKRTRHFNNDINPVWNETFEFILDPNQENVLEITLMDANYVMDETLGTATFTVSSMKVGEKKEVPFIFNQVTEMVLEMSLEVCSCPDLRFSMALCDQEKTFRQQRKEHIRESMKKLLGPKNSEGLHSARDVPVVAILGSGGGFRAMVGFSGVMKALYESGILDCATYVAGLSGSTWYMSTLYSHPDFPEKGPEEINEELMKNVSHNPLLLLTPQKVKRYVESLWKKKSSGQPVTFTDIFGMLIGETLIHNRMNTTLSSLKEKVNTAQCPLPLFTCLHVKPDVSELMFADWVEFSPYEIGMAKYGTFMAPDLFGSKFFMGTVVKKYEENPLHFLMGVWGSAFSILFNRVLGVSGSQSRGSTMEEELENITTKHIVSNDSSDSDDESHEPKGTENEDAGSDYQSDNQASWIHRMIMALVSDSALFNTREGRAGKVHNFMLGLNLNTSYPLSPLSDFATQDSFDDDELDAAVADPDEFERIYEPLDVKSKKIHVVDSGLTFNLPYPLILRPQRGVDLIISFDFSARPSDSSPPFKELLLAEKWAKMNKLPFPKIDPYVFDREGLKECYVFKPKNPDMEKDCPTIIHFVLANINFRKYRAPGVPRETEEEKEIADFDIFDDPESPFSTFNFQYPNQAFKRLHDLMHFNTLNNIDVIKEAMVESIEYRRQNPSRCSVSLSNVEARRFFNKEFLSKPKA

[2] = target: T1, Cytosolic phospholipase A2 (Homo sapiens); assay: Inhibition of recombinant cPLA2 4a expressed in HEK293 cells assessed as hydrolysis of PAPC to arachidonic acid at 20 uM TLC assay; assay type: cell-based
Mus musculus [3] = assay: Inhibition of AADACL1 in C57B1/6J mouse brain membrane at 16 mg/kg, ip after 4 hrs by competitive activity-based protein profiling-MudPIT method; assay type: functional, organism-based; design: dose 16 mg/kg
In short: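 Mice were dosed 16 mg kg^-1 i.p. or vehicle and killed at 4 h. Brain membrane proteomes were labelled with FP-biotin, avidin-enriched, trypsin-digested on bead, analysed by multidimensional LC-MS and identified by SEQUEST.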

Mus musculus [4] = assay: Inhibition of NTE-like in C57B1/6J mouse brain membrane at 16 mg/kg, ip after 4 hrs by competitive activity-based protein profiling-MudPIT method; assay type: functional, organism-based; design: dose 16 mg/kg
In short: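 After i.p. dosing in 4:1 PEG300:Tween80, male C57Bl/6J mice were killed at 4 h. Brain membrane proteomes from treated and vehicle mice were labelled with FP-biotin. Labelled proteins were enriched on avidin, digested on-bead with trypsin and analysed by multidimensional LC-MS. Proteins were identified by SEQUEST, and dosed samples were compared with vehicle.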

Mus musculus [5] = assay: Antinociceptive activity against formalin-induced pain in C57B1/6J mouse assessed as paw lifting or licking during early phase (0 to 10 mins) at 40 m/kg, po administered 2 hrs before formalin challenge; assay type: functional, organism-based
Mus musculus [6] = assay: Antinociceptive activity against formalin-induced pain in C57B1/6J mouse assessed as paw lifting or licking during late phase (20-40 mins) at 40 m/kg, po administered 2 hrs before formalin challenge; assay type: functional, organism-based
Mus musculus [7] = assay: Antinociceptive activity against formalin-induced pain in C57B1/6J mouse assessed as paw lifting or licking during early phase (0 to 10 mins) at 40 m/kg, po administered 2 hrs before formalin challenge pretreated with rimonabant; assay type: functional, organism-based
Mus musculus [8] = assay: Induction of hypomotility in C57B1/6J mouse at 16 mg/kg, ip; assay type: functional, organism-based; design: dose 16 mg/kg
In short: (§1)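 Male C57Bl/6J mice, 6-8 weeks, 20-26 g, given 16 mg kg^-1 i.p. in 4:1 v/v PEG300:Tween80 at 4 μl g^-1; vehicle controls received PEG300:Tween80 alone. Cannabinoid effects were scored in the tetrad test.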

Mus musculus [9] = assay: Induction of hypothermia in C57B1/6J mouse at 16 mg/kg, ip pretreated with rimonabant; assay type: functional, organism-based; design: dose 16 mg/kg; in short: as §1
Mus musculus [10] = assay: Induction of hypomotility in CB1 receptor deficient C57B1/6J mouse at 16 mg/kg, ip; assay type: functional, organism-based; design: dose 16 mg/kg; in short: as §1
Mus musculus [11] = assay: Inhibition of FAAH in C57B1/6J mouse brain membrane assessed as elevated level of N-acylethanolamine at 10 mg/kg, ip by competitive activity-based protein profiling method; assay type: functional, organism-based; design: dose 10 mg/kg

O=C(Oc1ccc([N+](=O)[O-])cc1)N1CCC(C(O)(c2ccc3c(c2)OCO3)c2ccc3c(c2)OCO3)CC1
active: Activity (Mus musculus [5]) | Activity (Mus musculus [6]) | Activity (Mus musculus [8]) | inhibition (Mus musculus [11])
inactive: inhibition [1] | inhibition [2] | inhibition (Mus musculus [3]) | inhibition (Mus musculus [4]) | Activity (Mus musculus [7]) | Activity (Mus musculus [9]) | Activity (Mus musculus [10])
